SENP8 block-1 – inhibitors of human SENP8 protease; purified SENP8, Z-RLRGG-aminoluciferin cleavage, luminescence; 330,000 compounds, 1.2% hits; Q96LD8; AID 2540; inhibition, % at 10 µM; in the data active = inhibition above about 50%
SENP1 FRET inh – inhibitors of human SENP1 SUMO protease catalytic domain; recombinant SENP1 catalytic domain, CyPet-SUMO1-YPet FRET cleavage; inhibition, % at 10 µM; 360,000 compounds, 0.21% hits; AID 624204;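 active = inhibition at least 30% at 10 µM, raw YFP signal under a set limit, fluorescence ratio 0.5 to 1.5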;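 also: 0% = enzyme with DMSO and 100% = no enzyme wells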
Target sequence (Q9P0U3 419-644 limits assumed): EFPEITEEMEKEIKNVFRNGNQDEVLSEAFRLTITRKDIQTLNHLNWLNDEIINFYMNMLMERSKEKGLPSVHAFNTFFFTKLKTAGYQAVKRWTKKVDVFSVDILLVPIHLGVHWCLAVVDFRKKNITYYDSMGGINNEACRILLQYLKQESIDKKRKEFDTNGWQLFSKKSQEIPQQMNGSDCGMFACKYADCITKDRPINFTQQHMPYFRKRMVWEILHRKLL
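Material – human SENP1 catalytic domain · Input – SENP1 enzyme, 20 pM final · Compound dosing – single concentration of 10 µM compound, 0.5% DMSO final · Timing – enzyme reaction for 50 min at room temperature, dark · Measured by – FRET fluorescence in CFP and YFP emission channels · Control set – no-enzyme wells low, DMSO-plus-enzyme wells high control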
SENP6 block – inhibitors of human SENP6 protease; Q9GZR1; 330,000 compounds, 1.8% hits; Recombinant SENP6 catalytic domain, aminoluciferin luminescence; inhibition, % at 10 µM;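 active = inhibition above about 50% at the single tested dose, limit read from the data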;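 also: plate controls were DMSO wells with enzyme for no effect and DMSO wells lacking enzyme for full effect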
Target sequence (Q9GZR1 628-1112 limits assumed): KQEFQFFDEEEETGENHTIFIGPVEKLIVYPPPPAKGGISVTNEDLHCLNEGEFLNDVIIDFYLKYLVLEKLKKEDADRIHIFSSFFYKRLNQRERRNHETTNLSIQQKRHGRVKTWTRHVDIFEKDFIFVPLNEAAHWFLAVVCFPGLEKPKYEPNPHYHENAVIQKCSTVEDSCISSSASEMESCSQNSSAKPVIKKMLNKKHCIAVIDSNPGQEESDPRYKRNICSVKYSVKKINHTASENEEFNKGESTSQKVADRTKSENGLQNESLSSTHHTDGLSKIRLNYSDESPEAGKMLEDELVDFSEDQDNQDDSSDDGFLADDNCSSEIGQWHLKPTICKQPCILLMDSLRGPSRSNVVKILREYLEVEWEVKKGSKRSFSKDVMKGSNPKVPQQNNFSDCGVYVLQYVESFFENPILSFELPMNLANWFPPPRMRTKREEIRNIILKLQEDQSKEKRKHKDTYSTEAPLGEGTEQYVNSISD
SENP8 block-2 – blocks human SENP8 cleavage of Nedd8 substrate. Q96LD8. inhibition, % at 20 µM. 360,000 compounds, 0.64% hits. recombinant SENP8, Nedd8 substrate fluorescence; in the data active = inhibition mostly above about 40%, no sharp cut-off; inactive = mostly below about 27%
SENP7 block – SENP7 protease inhibition; 330,000 compounds, 1.5% hits; Q9BQF6; AID 434973; inhibition, % at 5 µM; recombinant SENP7, Z-RLRGG-aminoluciferin luminescence, 40 min;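 active = inhibition above about 50% at the single test dose, limit read from the data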;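 also: plate controls were DMSO with enzyme for no effect and no enzyme buffer wells for full effect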
SENP8 conf – confirmation of human SENP8 protease inhibitors; shares compounds with SENP7 block; Recombinant SENP8, Z-RLRGG-aminoluciferin luminescence, 60 min; inhibition, % at 12.5 µM; 6,200 compounds, 40% hits;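 active = mean inhibition across replicates above about 50%, limit read from the data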
SENP6 confirm – human SENP6 inhibition, confirmed | shares compounds with SENP7 block | recombinant SENP6, Z-RLRGG-aminoluciferin luminescence | inhibition, % at 12.5 µM | 6,200 compounds, 58% hits
SENP7 conf – human SENP7 inhibition, confirmed; 6,200 compounds, 69% hits; AID 488917; inhibition, % at 12.5 µM; shares compounds with SENP7 block; recombinant SENP7, Z-RLRGG-aminoluciferin luminescence, 40 min
Casp3 SENP sel – selectivity test for SENP inhibitors: human caspase-3 inhibition | inhibition, % at 12.5 µM | purified caspase-3, Z-DEVD-aminoluciferin luminescence, 60 min | 6,200 compounds, 60% hits | shares compounds with SENP7 block;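 active = mean inhibition above about 50%, limit read from the data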;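 also: plate controls were enzyme with DMSO for no effect and wells without caspase-3 for full effect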
Luc interf – interferes with luciferase luminescence in SENP counter-screen. shares compounds with SENP7 block. Pre-incubated SENP8/Z-RLRGG-aminoluciferin, luciferase luminescence interference. inhibition, % at 12.5 µM. 6,200 compounds, 39% hits. AID 488919;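 active = mean inhibition above about 50% when retested at one dose, limit read from the data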;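 also: plate controls were DMSO wells with completed reaction for no effect and substrate without enzyme for full effect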
An asterisk follows results filed as active; i = inactive; x = no result given. Only some compounds are listed: those with a hit (about 2.5% of all), similar ones and a draw of the others.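 The calls were made as follows, unless noted: active = mean inhibition above about 50% in the one-dose retest (limit read from the data); inactive = the rest.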

SMILES | SENP8 block-1 | SENP1 FRET inh | SENP6 block | SENP8 block-2 | SENP7 block | SENP8 conf | SENP6 confirm | SENP7 conf | Casp3 SENP sel | Luc interf
CSc1ccc(/C=N/NC(=O)c2sccc2C)cc1 | 92* | 1 | 94* | -158 | 100* | 14 | 61* | 101* | 63* | -5
COc1ccc(C(=O)NN2CCOCC2)cc1 | -5 | -1 | -16 | -1 | 11 | x | x | x | x | x
COCCn1c(C)cc(C(=O)CSc2nc3ccccc3o2)c1C | -14 | -3 | -26 | 18 | 7 | x | x | x | x | x
O=C1OCC/C1=C\NCCCN/C=C1\CCOC1=O | x | 2 | x | 6 | x | x | x | x | x | x
CC(C)c1cc(C(=O)Nc2cccc(Cl)c2)no1 | 89* | 2 | 89* | 18 | 91* | 94* | 96* | 102* | 92* | 88*
Cc1ccc(C(=O)Nc2ccc3ccccc3c2)cc1 | 87* | 2 | 91* | 8 | 97* | 13 | 51* | 101* | 89* | 35
COc1ccc(C(=O)O/N=C(\C)c2ccccc2)cc1 | 97* | 1 | 95* | 15 | 100* | 100* | 101* | 103* | 99* | 98*
O=c1oc2ccccc2nc1/C=C(O)/C=C\c1ccccc1 | 3 | -17 | 0 | 15 | 10 | x | x | x | x | x
COC(=O)c1ccnc(SCC(=O)c2ccccc2)c1 | 53* | 0 | 74* | 2 | 70* | 60* | 55* | 82* | 74* | 64*
CCCCNc1nnc(SCC(=O)c2c[nH]c3ccccc23)s1 | -13 | 2 | -20 | 9 | -5 | x | x | x | x | x
CN1C(=S)N(c2cccnc2)C(=O)/C1=C\c1ccc(C(C)(C)C)cc1 | -4 | -3 | -5 | 1 | -9 | x | x | x | x | x
O=C(N/N=C/c1ccccc1)c1n[nH]c2c1CCCC2 | 47 | 3 | 58* | -2 | 50* | 12 | 39 | 69* | 76* | 13
COc1ccccc1NC(=O)Nc1cccc(C(=O)O)c1 | 30 | 3 | 60* | -5 | 44 | 56* | 52* | 80* | 77* | 63*
CCOC(=O)CC1Sc2ccccc2NC1=S (centres undefined) | 1 | -2 | 3 | 10 | 4 | x | x | x | x | x
O=C(Nc1sc2c(c1C(=O)O)CCCC2)c1cccs1 | 85* | -1 | 93* | -42 | 56* | 3 | 90* | 98* | 86* | 90*
Cc1nc(-c2ccccc2)sc1-c1ccnn1C | -5 | 1 | -4 | -420 | 7 | x | x | x | x | x
CC(C)c1cc(C(N)=O)c(NC(=O)c2cccc(COc3ccc(Cl)cc3)c2)s1 | 39 | -5 | 84* | -224 | 15 | 98* | 95* | 99* | 48 | 91*
CC(=O)OC[C@@H]1CN(Cc2ccccc2)C[C@H](n2cnc3c(NCC(C)C)ncnc32)O1 | x | -12 | x | -2 | x | x | x | x | x | x
O=c1c2ccccc2sc2ccccc12 | x | -212 | x | -368 | x | x | x | x | x | x
Cc1ccccc1S(=O)(=O)Oc1ccc2ccc(O)cc2c1 | 9 | 1 | 43 | 0 | 1 | x | x | x | x | x
COc1ccc(C2=NN(CN3C(=O)C(=O)c4ccccc43)C(c3ccc(C)cc3)C2)cc1 (centres undefined) | -7 | -6 | -1 | 7 | -9 | x | x | x | x | x
CCOc1ccc(N(C(C)C(=O)Nc2ccc(OC)cc2)S(C)(=O)=O)cc1 (centres undefined) | -9 | -1 | 0 | 11 | 71* | 6 | 7 | -8 | -2 | -4
Cc1ccc2oc(-c3cccc(NC(=O)Cn4cnc5c(=O)n(C)c(=O)n(C)c54)c3)nc2c1 | 19 | x | 36 | x | 31 | x | x | x | x | x
CCCC(=O)Nc1nc2ccc(C(=O)OCC)cc2s1 | 1 | -11 | -1 | -4 | -7 | x | x | x | x | x
O=C(Nc1ccccc1)c1cc(-c2ccccc2Cl)no1 | 69* | 4 | 88* | 22 | 85* | 81* | 81* | 95* | 69* | 74*
SMILES | SENP8 block-1 | SENP1 FRET inh | SENP6 block | SENP8 block-2 | SENP7 block | SENP8 conf | SENP6 confirm | SENP7 conf | Casp3 SENP sel | Luc interf
CCCCOCCCNC(=O)CN1C(=O)c2ccccc2C1=O | 4 | 1 | -27 | 12 | 88* | -1 | 0 | -1 | -1 | -4
C[C@H](NC(=O)C1CCN(C(=O)[C@@H]2CCCN2C(=O)OC(C)(C)C)CC1)C(=O)NCc1ccc(F)cc1 | x | 4 | x | 12 | x | x | x | x | x | x
CC1CCC(C(C)C)C(OC(=O)CSc2n[nH]c(=O)[nH]c2=O)C1 (centres undefined) | 51* | 1 | 0 | 5 | -4 | -3 | 5 | 9 | 3 | -9
O=C(c1cc(-c2cccc(O)c2)on1)N1CCCCC1 | 61* | 2 | -8 | 4 | 68* | 7 | 67* | 91* | 78* | 73*
Cc1[nH][nH]c(=O)c1C(c1cc2c(cc1Br)OCO2)c1c(C)[nH][nH]c1=O | -4 | 2 | 14 | 7 | -1 | x | x | x | x | x
Fc1ccccc1SCc1nnc(-c2ccccc2Br)o1 | 53* | -2 | 14 | 1 | 43 | 66* | 67* | 86* | 49 | 30
CCN(CC)CCOC(=O)c1ccc(NC(=O)/C=C/c2cccs2)cc1 | -3 | -1 | 0 | -65 | 0 | x | x | x | x | x
CC1(C(=O)Nc2cccc(C#N)c2)CCN1C(=O)c1ccccc1CCc1ccccc1 (centres undefined) | x | -3 | x | 18 | x | x | x | x | x | x
N/C(=N\OC(=O)c1ccc(OCC(F)(F)F)nc1)c1ccc(Cl)cc1 | -32 | 2 | -17 | 2 | 27 | x | x | x | x | x
O=C(Nc1ccccc1)Nc1cccc2cccnc12 | 60* | -2 | 42 | 8 | 74* | 80* | 80* | 94* | 59* | 77*
COc1ccc(/C=N/Nc2ccc(C(=O)O)cc2)cc1OC | 82* | 1 | 95* | -269 | 86* | 89* | 88* | 99* | 90* | 83*
Brc1ccc(-c2cnc(-c3cccs3)o2)cc1 | 41 | -1 | 69* | -370 | 62* | 56* | 67* | 86* | 36 | 47
O=S1(=O)N[C@@H](Cc2ccccc2)COc2cc(N3CC[C@H](O)C3)ccc21 | x | -2 | x | 12 | x | x | x | x | x | x
Cc1ccc(-n2nc3ccc(N)cc3n2)cc1Cl | 87* | -24 | 90* | -300 | 22 | 12 | 63* | 76* | 63* | 2
O=C(Nc1nc2c(Cl)cccc2s1)c1ccc([N+](=O)[O-])o1 | 43 | 3 | 59* | 5 | 7 | 35 | 42 | 77* | 26 | 46
CCN1CCN(C2=C(NS(=O)(=O)c3ccc(NC(C)=O)cc3)C(=O)c3ccccc3C2=O)CC1 | 28 | -3 | 52* | 63* | 26 | 8 | 31 | 10 | 4 | -3

Screens deposited in PubChem by Sanford-Burnham Center for Chemical Genomics.
